Reference: ChEMBL document CHEMBL4765247, “Novel mouse GABA uptake inhibitors with enhanced inhibitory activity toward mGAT3/4 and their effect on pain threshold in mice” (Eur J Med Chem, 2020)

Key:
[1] = target: T1, Sodium- and chloride-dependent GABA transporter 1 (Mus musculus, UniProt P31648); assay: Inhibition of mouse GAT1 expressed in HEK293 cell line assessed as inhibition of [3H]GABA uptake measured after 35 mins by liquid scintillation method; assay type: cell-based
Outline: (§1)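 Otherwise, the remaining uptake at 100 µM is reported as a percentage. Values without SEM come from a single triplicate experiment.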

GABA transporter 4 [2] = target: T2, GABA transporter 4 (Mus musculus, UniProt P31650); assay: Inhibition of mouse GAT4 expressed in HEK293 cell line assessed as inhibition of [3H]GABA uptake measured after 35 mins by liquid scintillation method; assay type: cell-based; outline: as §1
T2 sequence (P31650 whole entry): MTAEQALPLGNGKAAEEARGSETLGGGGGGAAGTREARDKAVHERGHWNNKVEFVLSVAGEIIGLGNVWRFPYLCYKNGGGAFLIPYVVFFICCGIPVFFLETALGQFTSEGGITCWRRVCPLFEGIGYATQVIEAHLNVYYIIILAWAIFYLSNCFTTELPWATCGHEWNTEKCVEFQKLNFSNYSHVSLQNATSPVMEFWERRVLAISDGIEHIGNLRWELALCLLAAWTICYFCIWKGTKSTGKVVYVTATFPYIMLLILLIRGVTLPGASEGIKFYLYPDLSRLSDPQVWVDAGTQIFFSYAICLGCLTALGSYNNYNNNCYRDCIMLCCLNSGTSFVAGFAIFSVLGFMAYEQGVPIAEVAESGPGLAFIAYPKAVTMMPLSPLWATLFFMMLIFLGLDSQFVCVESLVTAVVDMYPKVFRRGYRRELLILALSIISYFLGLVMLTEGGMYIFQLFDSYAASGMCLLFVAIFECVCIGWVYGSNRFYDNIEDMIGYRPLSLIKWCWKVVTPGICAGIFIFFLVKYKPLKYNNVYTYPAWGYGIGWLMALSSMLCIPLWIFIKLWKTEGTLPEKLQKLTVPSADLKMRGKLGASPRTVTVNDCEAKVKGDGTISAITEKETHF

[3] = target: T1, Sodium- and chloride-dependent GABA transporter 1; assay: Displacement of [3H]NO711 from mouse GAT1 expressed in HEK293 cells measured after 40 mins of incubation by LC-ESI-MS-MS method; assay type: cell-based; conditions: in the assay text read “unlabelled NO711” for “[3H]NO711”
Outline: (§2)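 Competitive MS Binding Assay for mGAT1 using NO-711 as a nonlabeled marker, quantified by LC–ESI–MS–MS. Compounds were screened at 100 µM. […] Otherwise, the percentage of remaining binding at 100 µM is given.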

[4] = target: T1, Sodium- and chloride-dependent GABA transporter 1; assay: Inhibition of mouse GTA 1 receptor
GABA transporter 3 = target: T3, GABA transporter 3 (Mus musculus, UniProt P31649); assay: Inhibition of mouse GTA 3 receptor
T3 sequence (P31649 whole entry): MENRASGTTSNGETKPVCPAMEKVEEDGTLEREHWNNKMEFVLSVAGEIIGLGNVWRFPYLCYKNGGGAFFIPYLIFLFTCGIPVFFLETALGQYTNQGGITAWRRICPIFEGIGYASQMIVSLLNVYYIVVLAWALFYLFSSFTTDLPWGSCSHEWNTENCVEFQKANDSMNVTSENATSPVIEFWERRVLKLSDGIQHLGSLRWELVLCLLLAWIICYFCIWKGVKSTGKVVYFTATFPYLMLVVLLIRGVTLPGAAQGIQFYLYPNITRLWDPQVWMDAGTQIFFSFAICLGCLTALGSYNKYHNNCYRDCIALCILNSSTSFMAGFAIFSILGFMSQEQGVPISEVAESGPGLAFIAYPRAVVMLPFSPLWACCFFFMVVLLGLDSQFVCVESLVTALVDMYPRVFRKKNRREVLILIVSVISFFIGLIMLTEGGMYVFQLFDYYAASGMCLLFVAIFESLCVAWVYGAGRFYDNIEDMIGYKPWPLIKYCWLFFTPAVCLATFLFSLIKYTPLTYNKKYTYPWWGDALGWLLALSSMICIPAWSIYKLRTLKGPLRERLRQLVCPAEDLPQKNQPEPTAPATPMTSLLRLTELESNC

GABA transporter 4 [5] = target: T2, GABA transporter 4; assay: Inhibition of mouse GTA4 receptor
[6] = Lipophilicity, logP of the compound by UPLC-MS method; assay type: physicochemical; conditions: octanol/water
Outline: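 LogP measured by UPLC on a BEH C18 column (2.1 × 100 mm, 1.7 µm, with C18 pre-column) coupled to an ESI tandem quadrupole MS. The method was calibrated with reference compounds of established logP values.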

[7] = target: Sodium- and chloride-dependent GABA transporter 1 (Mus musculus) (UniProt P31648); assay: Displacement of [3H]NO711 from mouse GAT1 expressed in HEK293 cells at 100 uM measured after 40 mins of incubation by LC-ESI-MS-MS method; assay type: cell-based; conditions: in the assay text read “NO711” for “[3H]NO711”; outline: as §2
[8] = target: Sodium- and chloride-dependent GABA transporter 1 (Mus musculus) (UniProt P31648); assay: Inhibition of mouse GAT1 expressed in HEK293 cell line assessed as inhibition of [3H]GABA uptake at 100 uM measured after 35 mins by liquid scintillation method; values are per cent of control

IC50 [1]	IC50 (GABA transporter 4 [2])	logP ([6]; read-out: logP)	residual activity [7]	SMILES	further results
7.08 µM	> 302 µM	–	–	Cc1ccsc1C(=CCCN(C)C1CCc2onc(O)c2C1)c1sccc1C (stereo unspecified)	–
13.8 µM	–	–	–	Cc1ccsc1C(=CCCN(C)[C@H](CCO)C(=O)NCc1ccccc1Cl)c1sccc1C	Ki [3]: 25.7 µM
–	–	–	–	NCCC(=O)O [BETA-ALANINE]	IC50 [4]: 2950 µM; IC50 (GABA transporter 3): 66.1 µM; IC50 (GABA transporter 4 [5]): 110 µM
7.59 µM	5.62 µM	6.11	–	Cc1ccsc1C(=CCCN(C)C(CCN)C(=O)NCc1ccccc1Cl)c1sccc1C (stereo unspecified)	Ki [3]: 11.7 µM
–	–	–	–	O=C1Nc2ccc(-c3cccs3)cc2C1=O	IC50 [4]: > 1000 µM; IC50 (GABA transporter 3): 182 µM; IC50 (GABA transporter 4 [5]): 6.31 µM
–	–	–	59%	Cc1ccsc1C(=CCCN(C)C(CC(C)O)C(=O)NCc1ccccc1)c1sccc1C (racemic; form 2) [listing 1 of 2 here]	–
9.33 µM	8.13 µM	5.85	–	Cc1ccsc1C(=CCCN(C)C(CCN)C(=O)NCc1ccc(Cl)cc1)c1sccc1C (stereo unspecified)	Ki [3]: 20 µM
9.33 µM	7.41 µM	6.38	81%	Cc1ccsc1C(=CCCN(C)C(CCO)C(=O)NCc1ccc(Cl)cc1)c1sccc1C (stereo unspecified)	–
–	–	–	–	CN(CCC=C(c1ccccc1)c1ccccc1)C(CCN)C(=O)NCc1ccccc1Cl (stereo unspecified)	IC50 (GABA transporter 3): 10 µM
–	–	–	91%	Cc1ccsc1C(=CCCN(C)C(CC(C)O)C(=O)NCc1ccc(Cl)cc1)c1sccc1C (mixture of isomers) [listing 1 of 2 here]	–
20.4 µM	–	–	–	Cc1ccsc1C(=CCCN(C)[C@H](CO)C(=O)NCc1ccc(Cl)cc1)c1sccc1C	Ki [3]: 18.6 µM
57.5 µM	13.2 µM	–	–	Cc1ccsc1C(=CCCN(C)C(CC(C)O)C(=O)NCc1ccc(Cl)cc1)c1sccc1C (mixture of isomers) [listing 2 of 2 here]	logP [6]: 6.77
12.3 µM	5.5 µM	–	–	Cc1ccc(CNC(=O)C(CC(C)O)N(C)CCC=C(c2sccc2C)c2sccc2C)cc1 (racemic) [listing 1 of 2 here]	–
25.1 µM	7.08 µM	6.15	–	Cc1ccc(CNC(=O)C(CC(C)O)N(C)CCC=C(c2sccc2C)c2sccc2C)cc1 (stereo in doubt) [listing 1 of 2 here]	–
66.1 µM	17.8 µM	5.51	–	Cc1ccsc1C(=CCCN(C)C(CC(C)O)C(=O)NCc1ccc(F)cc1)c1sccc1C (racemic; form 1) [listing 1 of 2 here]	–
–	–	–	79%	Cc1ccc(CNC(=O)C(CC(C)O)N(C)CCC=C(c2sccc2C)c2sccc2C)cc1 (racemic) [listing 2 of 2 here]	–
12.3 µM	8.71 µM	6.37	71%	Cc1ccsc1C(=CCCN(C)C(CCO)C(=O)NCc1ccc(F)cc1F)c1sccc1C (stereo unspecified)	–
–	28.8 µM	5.99	–	Cc1ccsc1C(=CCCN(C)C(CC(C)O)C(=O)NCc1ccc(Cl)cc1)c1sccc1C (stereo in doubt) [listing 1 of 2 here]	–
–	–	–	–	Cc1ccsc1C(=CCCN(C)[C@H]1CCc2onc(O)c2C1)c1sccc1C	IC50 [4]: 7.08 µM; IC50 (GABA transporter 3): > 302 µM; IC50 (GABA transporter 4 [5]): > 302 µM
–	–	–	82%	Cc1ccsc1C(=CCCN(C)C(CC(C)O)C(=O)NCc1ccccc1)c1sccc1C (racemic; form 1) [listing 1 of 2 here]	–
–	–	–	85%	Cc1ccsc1C(=CCCN(C)C(CC(C)O)C(=O)NCc1ccccc1Cl)c1sccc1C (racemic; form 1) [listing 1 of 2 here]	residual activity [8]: 51%
30.2 µM	13.8 µM	6.1	68%	Cc1ccsc1C(=CCCN(C)C(CCO)C(=O)NC(C)c1ccccc1)c1sccc1C (stereo unspecified)	–
8.71 µM	6.17 µM	6.46	68%	CC(=O)NCCC(C(=O)NCc1ccccc1Cl)N(C)CCC=C(c1sccc1C)c1sccc1C (stereo unspecified)	–

IC50 [1]	IC50 (GABA transporter 4 [2])	logP ([6]; read-out: logP)	residual activity [7]	SMILES	further results
11.5 µM	6.61 µM	5.5	–	Cc1ccsc1C(=CCCN(C)C(CCN)C(=O)NCc1ccccc1)c1sccc1C (stereo unspecified)	Ki [3]: 24.5 µM
–	–	–	–	Cc1ccsc1C(=CCCN(C)[C@@H](CO)C(=O)NCc1ccc(Cl)cc1)c1sccc1C	Ki [3]: 87.1 µM
15.5 µM	11 µM	5.87	70%	Cc1ccsc1C(=CCCN(C)C(CCO)C(=O)NCc1ccc(F)cc1)c1sccc1C (stereo unspecified)	–
–	9.55 µM	5.95	–	Cc1ccsc1C(=CCCN(C)C(CC(C)O)C(=O)NCc1ccccc1Cl)c1sccc1C (racemic; form 1) [listing 2 of 2 here]	–
–	–	–	88%	Cc1ccsc1C(=CCCN(C)C(CC(C)O)C(=O)NCc1ccccc1Cl)c1sccc1C (racemic; form 2) [listing 1 of 2 here]	residual activity [8]: 47%
–	85.1 µM	–	–	O=C(O)C1=CCCN(CCO/N=C/c2ccccc2-c2ccc(Cl)cc2Cl)C1	–
2510 µM	5.01 µM	–	–	NCC(O)C(=O)O (stereo unspecified)	–
–	–	–	–	COc1ccc(C(OCCN2CCC[C@@H](C(=O)O)C2)(c2ccc(OC)cc2)c2ccc(OC)cc2C)cc1	IC50 [4]: 64.6 µM; IC50 (GABA transporter 3): 14.1 µM; IC50 (GABA transporter 4 [5]): 1.66 µM
–	–	–	78%	Cc1ccsc1C(=CCCN(C)C(CC(C)O)C(=O)NCc1ccc(F)cc1)c1sccc1C (racemic; form 1) [listing 2 of 2 here]	–
11.7 µM	7.59 µM	6.45	–	Cc1ccsc1C(=CCCN(C)C(CCN)C(=O)NCc1ccc(F)cc1)c1sccc1C (stereo unspecified)	Ki [3]: 21.9 µM
–	–	–	70%	Cc1ccsc1C(=CCCN(C)C(CC(C)O)C(=O)NCc1ccc(F)cc1)c1sccc1C (racemic; form 2) [listing 1 of 2 here]	–
–	–	–	90%	Cc1ccsc1C(=CCCN(C)C(CC(C)O)C(=O)NCc1ccc(Cl)cc1)c1sccc1C (stereo in doubt) [listing 2 of 2 here]	residual activity [8]: 63%
–	–	–	72%	Cc1ccc(CNC(=O)C(CC(C)O)N(C)CCC=C(c2sccc2C)c2sccc2C)cc1 (stereo in doubt) [listing 2 of 2 here]	–
12.9 µM	7.08 µM	6.2	58%	Cc1ccc(CNC(=O)C(CCO)N(C)CCC=C(c2sccc2C)c2sccc2C)cc1 (stereo unspecified)	–
13.2 µM	3.89 µM	5.64	–	Cc1ccsc1C(=CCCN(C)C(CC(C)O)C(=O)NCc1ccccc1)c1sccc1C (racemic; form 1) [listing 2 of 2 here]	–
–	–	–	–	Cc1ccsc1C(=CCCN(C)C(CC(C)O)C(=O)NCc1ccccc1Cl)c1sccc1C (racemic; form 2) [listing 2 of 2 here]	logP [6]: 5.67; pIC50 (GABA transporter 4 [2]; hek293): 5.02
35.5 µM	20.9 µM	6.26	46%	Cc1ccsc1C(=CCCN(C)C(CO)C(=O)NCc1ccccc1)c1sccc1C (stereo unspecified)	–
85.1 µM	29.5 µM	–	–	Cc1ccsc1C(=CCCN(C)C(CC(C)O)C(=O)NCc1ccc(F)cc1)c1sccc1C (racemic; form 2) [listing 2 of 2 here]	–
13.5 µM	17 µM	–	92%	Cc1ccsc1C(=CCCN(C)C(CO)C(=O)NCc1ccc(C(F)(F)F)cc1)c1sccc1C (stereo unspecified)	–
23.4 µM	18.6 µM	–	–	Cc1ccsc1C(=CCCN(C)C(CC(C)O)C(=O)NCc1ccccc1)c1sccc1C (racemic; form 2) [listing 2 of 2 here]	logP [6]: 6.22
15.8 µM	10.2 µM	5.71	60%	Cc1ccsc1C(=CCCN(C)C(CCO)C(=O)NCc1ccccc1)c1sccc1C (stereo unspecified)	–
11.5 µM	6.92 µM	6.61	–	Cc1ccc(CNC(=O)C(CCN)N(C)CCC=C(c2sccc2C)c2sccc2C)cc1 (stereo unspecified)	Ki [3]: 18.2 µM
